Publication PMC2781304 (Biochemistry, 2009)
Values joined by “and” are separate entries in the source; they are usually repeats but may differ in a detail not shown here. Equal entries are not always repeated. Where two headings read alike, the source gives them in different places. One block for each substance: values may come before it. Where no end group is shown, it is not given here.

Legend:
soluble receptor = settings: cited from earlier work
IM-9 cell receptors [1] = settings: cited from earlier work
[2] = system: receptors on the human placental membrane; settings: ref 62; cited from earlier work
HepG2 cells = settings: ref 31; cited from earlier work
insulin receptor = settings: cited from earlier work
[3] = molecular target: T1, human insulin receptor on IM9 cells (Homo sapiens, UniProt P06213); assay: Association kinetics of 125I-labeled insulins on IM9 cells; assay type: binding; settings: 125I-labeled ligand, 15 °C
T1 sequence (P06213 28-1370 isoform P06213-2 limits assumed): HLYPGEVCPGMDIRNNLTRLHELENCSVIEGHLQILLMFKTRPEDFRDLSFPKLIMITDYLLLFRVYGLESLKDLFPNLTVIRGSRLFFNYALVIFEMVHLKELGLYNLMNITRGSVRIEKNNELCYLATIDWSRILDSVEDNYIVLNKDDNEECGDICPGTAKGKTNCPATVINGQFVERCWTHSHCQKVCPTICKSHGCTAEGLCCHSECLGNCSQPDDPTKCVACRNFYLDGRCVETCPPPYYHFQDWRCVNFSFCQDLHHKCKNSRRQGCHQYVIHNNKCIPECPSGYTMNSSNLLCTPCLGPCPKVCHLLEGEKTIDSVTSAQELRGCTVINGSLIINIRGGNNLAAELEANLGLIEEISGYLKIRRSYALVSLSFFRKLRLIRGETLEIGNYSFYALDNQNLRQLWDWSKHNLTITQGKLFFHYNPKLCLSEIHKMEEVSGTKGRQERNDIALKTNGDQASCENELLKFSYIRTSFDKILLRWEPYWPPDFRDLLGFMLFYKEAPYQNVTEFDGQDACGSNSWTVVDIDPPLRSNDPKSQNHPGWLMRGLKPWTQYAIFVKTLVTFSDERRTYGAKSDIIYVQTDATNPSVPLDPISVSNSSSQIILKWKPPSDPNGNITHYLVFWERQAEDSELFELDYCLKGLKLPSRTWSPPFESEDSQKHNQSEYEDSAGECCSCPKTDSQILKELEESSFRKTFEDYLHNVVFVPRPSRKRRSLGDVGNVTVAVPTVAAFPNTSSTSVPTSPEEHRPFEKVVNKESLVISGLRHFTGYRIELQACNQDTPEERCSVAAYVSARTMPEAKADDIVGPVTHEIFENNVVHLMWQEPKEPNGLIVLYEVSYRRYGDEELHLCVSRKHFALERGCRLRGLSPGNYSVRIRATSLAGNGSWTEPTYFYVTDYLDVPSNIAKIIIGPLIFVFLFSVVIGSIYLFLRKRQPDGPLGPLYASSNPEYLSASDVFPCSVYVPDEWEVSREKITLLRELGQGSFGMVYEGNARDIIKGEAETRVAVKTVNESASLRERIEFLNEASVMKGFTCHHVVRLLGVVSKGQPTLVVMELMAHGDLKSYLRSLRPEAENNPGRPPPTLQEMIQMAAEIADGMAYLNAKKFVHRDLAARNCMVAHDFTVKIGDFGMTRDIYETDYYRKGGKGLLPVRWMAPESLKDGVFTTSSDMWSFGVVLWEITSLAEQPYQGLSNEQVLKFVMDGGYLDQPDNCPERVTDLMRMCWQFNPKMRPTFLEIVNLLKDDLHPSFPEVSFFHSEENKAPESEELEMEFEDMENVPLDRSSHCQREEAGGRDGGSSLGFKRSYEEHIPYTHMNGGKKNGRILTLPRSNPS
T1 sequence (P06213 763-1382 partner limits assumed): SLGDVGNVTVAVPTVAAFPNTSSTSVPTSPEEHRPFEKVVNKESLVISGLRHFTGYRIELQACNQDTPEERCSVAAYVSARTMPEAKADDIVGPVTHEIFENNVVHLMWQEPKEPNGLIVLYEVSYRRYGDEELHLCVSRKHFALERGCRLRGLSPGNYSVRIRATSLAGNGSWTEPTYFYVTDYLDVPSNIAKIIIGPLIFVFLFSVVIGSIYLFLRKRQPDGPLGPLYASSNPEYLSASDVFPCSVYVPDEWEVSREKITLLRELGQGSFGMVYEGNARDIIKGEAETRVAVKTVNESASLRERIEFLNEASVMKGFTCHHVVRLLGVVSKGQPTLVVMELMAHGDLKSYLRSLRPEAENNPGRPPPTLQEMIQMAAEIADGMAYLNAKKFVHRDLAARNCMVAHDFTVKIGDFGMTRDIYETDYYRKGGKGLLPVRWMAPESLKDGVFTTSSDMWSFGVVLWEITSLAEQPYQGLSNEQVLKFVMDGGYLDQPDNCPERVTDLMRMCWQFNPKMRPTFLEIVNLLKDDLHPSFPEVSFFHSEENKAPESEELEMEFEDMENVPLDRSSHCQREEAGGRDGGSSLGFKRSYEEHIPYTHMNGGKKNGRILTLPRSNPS

primary rat adipocytes = assay: Insulin-stimulated lipogenesis; assay type: cell-based; settings: for maximal lipogenesis: compared with human insulin; for metabolic potency relative to human insulin: lipogenesis in primary rat adipocytes
In short: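 Adipocytes from male Sprague-Dawley rat epididymal fat pads, collagenase-digested (1 mg/mL, 45 min, 37 °C) in KRH with 3.5% BSA, 0.2 uM adenosine and 2 mM glucose. […] Lipid-extracted label counted, background (tracer without hormone) subtracted. Triplicates, three experiments, four-parameter logistic fit for ED50.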

[4] = system: NIH 3T3 fibroblasts overexpressing the wild-type human insulin receptor; assay: [3H]thymidine incorporation; assay type: cell-based, mouse; settings: for relative mitogenic potency over relative metabolic potency: thymidine incorporation versus lipogenesis in rat adipocytes
[5] = system: soluble IR ectodomain (sIR); assay: Homologous competition for soluble IR ectodomain, PEG precipitation; assay type: binding; settings: 15 pM tracer, 16 h at 4 °C; % of human insulin
isolated rat adipocytes = settings: ref 16-18; cited from earlier work
rat adipocytes = settings: cited from earlier work
rat liver cells = settings: ref 20; cited from earlier work
rat fat pad = settings: relative to that of bovine insulin; cited from earlier work
deoxyglucose transport = settings: ref 19; cited from earlier work
IM-9 cell receptors [6] = settings: ref 19; cited from earlier work
[7] = actual data were not shown; cited from earlier work
[8] = ref 66; cited from earlier work
[9] = molecular target: T1, human insulin receptor on IM9 cells; assay: Dissociation kinetics of 125I-labeled insulins from IM9 cells; assay type: binding; settings: prebound 6 h at 15 °C, 40-fold dilution

Substance: B17 to Val: human insulin with B17 substitution to Val (literature) [reference compound]
- reduction of affinity, substitutions at B17 (soluble receptor; solubilized receptor): 2.5 fold

Substance: B21 to Ala: human insulin with mutation of B21 to Ala (literature)
- affinity in IM-9 cells (IM-9 cell receptors [1]; ref 26): 226%
- decrease in the level of binding to receptors on the human placental membrane [2]: ~2 fold

Substance: HisA8 human insulin: human insulin with the ThrA8 to His mutation (literature)
- affinity relative to human insulin in IM-9 lymphocytes (IM-9 cell receptors [1]; ref 47, 56): 300%
- affinity relative to human insulin in HepG2 cells (HepG2 cells): 327%

Substance: HisB10Asp: human insulin analogue, His to Asp at B10
- enhancement of the affinity and activity of human insulin (insulin receptor; ref 31, 46): 3−5 fold

Substance: IleA10 with Ser: insulin with substitution of IleA10 with Ser as in IGF-I and IGF-II (literature) [reference compound]
- loss of affinity (insulin receptor; ref 64): 5 fold

- incubation time to reach apparent steady state of binding [3]: 4 h
- mitogenic potency relative to human insulin ([4]; thymidine incorporation): 32%
- relative mitogenic potency over relative metabolic potency [4]: 3.8
- maximal stimulation ([4]; thymidine incorporation, difference not statistically significant): 75 % of that of human insulin
- relative affinity for the purified soluble human receptor ectodomain [5]: 22%
Substance: hagfish insulin: insulin from the Atlantic hagfish (Myxine glutinosa), gift from S. Falkmer (Insulin B chain RTTGHLCGKDLVNALYIACGVRGFFYDPTKM; Insulin A chain GIVEQCCHKRCSIYDLENYCN; ends and bridges not checked; cysteine pairing not given here; UniProt P01342 27-57; P01342 95-115, looked up)
- maximal lipogenesis (primary rat adipocytes): same maximal lipogenesis as human insulin
- metabolic potency relative to human insulin (primary rat adipocytes): 8.4% and 8%
- affinity for isolated rat adipocytes, % of that of porcine insulin (isolated rat adipocytes): 23%
- biological activity in stimulating lipogenesis in rat adipocytes (rat adipocytes; ref 16): 3.8%
- biological activity in stimulating lipogenesis in rat adipocytes (rat adipocytes; ref 51): 4.6%
- biological potency in stimulating lipogenesis (rat adipocytes; same cells, relative to porcine insulin): 3−5%
- potency in rat liver cells (rat liver cells): 3%
- biological activity in rat fat pad (rat fat pad): 7%
- biological activity for deoxyglucose transport (deoxyglucose transport): 5−10%
- maximal acceleration of dissociation of 125I-labeled porcine insulin (IM-9 cell receptors [6]): same maximal acceleration
- potency to accelerate the dissociation of 125I-labeled porcine insulin (IM-9 cell receptors [6]): 5 % of unlabeled porcine insulin
- mitogenic:metabolic potency ratio [7]: 1.0

Substance: insulin Wakayama: insulin with a ValA3 to Leu mutation found in a diabetic patient
- potency [8]: 0.2%

- incubation time to reach apparent steady state of binding [3]: 6 h
- dissociation of 125I-labeled ligand by dilution alone [9]: much slower
- mitogenic potency relative to human insulin ([4]; thymidine incorporation): 54%
- relative mitogenic potency over relative metabolic potency [4]: 5.8
Substance: lamprey insulin: insulin purified from the islet organ of the river lamprey L. fluviatilis (Insulin B chain SALTGAGGTHLCGSHLVEALYVVCGDRGFFYTPSKT; Insulin A chain GIVEQCCHRKCSIYDMENYCN; ends and bridges not checked; cysteine pairing not given here; UniProt P68988 1-36; P68988 37-57, looked up)
- maximal lipogenesis (primary rat adipocytes): same maximal lipogenesis as human insulin
- metabolic potency relative to human insulin (primary rat adipocytes): 9.4% and 9%
- maximal response ([4]; thymidine incorporation, 10% FBS as maximal response): same maximal response as serum or human insulin
- relative affinity for the soluble receptor based on IC50 (soluble receptor; ref 9): 130%
